# Activity calls are given as the source filed them. No cut-off for these calls is given here.
# Legend:
# Mus musculus [1] = assay: Anticonvulsant activity in mice, (induced by subcutaneous administration of Metrazol.) after 0.5 hr of administration, for Phase-II screening; format: functional; settings: sc
# Method in brief: (§1)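 Phase II quantitative evaluation in mice by the NINCDS program. Dosing was ip as suspensions in 0.5% methylcellulose or 30% polyethylene glycol 400. ED50 (MES or subcutaneous Metrazol) or TD50 (rotorod) in mg/kg was derived with 95% confidence intervals, measured at the stated time after administration.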
# Mus musculus [2] = assay: Anticonvulsant activity in mice, induced by subcutaneous administration of Metrazol for Phase-I screening; Active at 30 mg/kg; format: functional, organism-based; set-up: dose 30 mg/kg
# Method in brief: (§2)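 Phase I qualitative screen run by the NINCDS Anticonvulsant Drug Development Program. Mice (1-4 per group) received 30, 100 or 300 mg/kg ip as suspensions in 30% polyethylene glycol 400 unless otherwise noted. Testing was 30 min after dosing in the MES, subcutaneous Metrazol or rotorod toxicity model.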
# [3] = biological target: Sodium channel alpha subunits; brain (Types I, II, III) (Rattus norvegicus, UniProt P04775+P04774+P08104); assay: In vitro inhibition of [3H]-BTX-B binding to sodium channels in rat brain synapto-neurosomes; format: tissue-based
# Method in brief: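 Rat cerebral cortex synaptoneurosomes were prepared by glass-glass homogenization in choline chloride/HEPES/glucose/MgSO4/KCl buffer, then spun at 1000g for 15 min at 4 °C. Incubation was 40 min at 25 °C with 10 nM [3H]BTX-B, 50 µg/mL scorpion venom, about 980 µg protein and varying compound concentrations (final MeOH <1%). Bound label was collected by filtration and scintillation counting. Nonspecific binding was taken with 250 µM veratridine. IC50 is the concentration giving 50% inhibition of specific binding.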
# Mus musculus [4] = assay: Anticonvulsant activity in mice (induced by maximal electroshock )after 0.5 hr of administration, for Phase-II screening; format: functional; method in brief: as §1
# [5] = Rotarod toxicity test for the compound in Phase-II screening was determined; format: organism-based; settings: mouse, in vivo
# Mus musculus [6] = assay: Anticonvulsant activity in mice, induced by maximal electroshock for Phase-I screening; Active at 300 mg/kg; format: functional, organism-based; set-up: dose 300 mg/kg; method in brief: as §2
# Mus musculus [7] = assay: Rotarod toxicity test in Phase-I screening was determined; Active at 30 mg/kg; format: organism-based; set-up: dose 30 mg/kg; settings: in vivo; method in brief: as §2
# Mus musculus [8] = assay: Anticonvulsant activity in mice, (induced by subcutaneous administration of Metrazol.) after 1 hr (tested for rotarod test only) of administration, for Phase-II screening; format: functional; settings: sc
# Mus musculus [9] = assay: Anticonvulsant activity in mice(induced by maximal electroshock )after 1 hr (tested for rotarod test only) of administration, for Phase-II screening; format: functional
# Mus musculus [10] = assay: Anticonvulsant activity in mice, induced by maximal electroshock for Phase-I screening; Inactive up to 300 mg/kg; format: functional, organism-based; set-up: dose 300 mg/kg
# Method in brief: (§3)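 NINCDS Anticonvulsant Drug Development Program qualitative phase I screen in mice (1-4 per dose) at 30, 100 and 300 mg/kg, given ip as suspensions in 30% PEG 400 (some in 0.5% methylcellulose). Challenge 30 min post-dose with maximal electroshock or subcutaneous Metrazol.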
# Mus musculus [11] = assay: Anticonvulsant activity in mice, induced by subcutaneous administration of Metrazol for Phase-I screening; Inactive up to 300 mg/kg; format: functional, organism-based; set-up: dose 300 mg/kg; method in brief: as §3
# Mus musculus [12] = assay: Rotarod toxicity test in Phase-I screening was determined; Inactive up to 300 mg/kg; format: organism-based; set-up: dose 300 mg/kg; settings: in vivo; method in brief: as §2
# Mus musculus [13] = assay: Anticonvulsant activity in mice(induced by maximal electroshock )after 0.5 hr of administration, for Phase-II screening; format: functional; method in brief: as §1
# Mus musculus [14] = assay: Anticonvulsant activity in mice, induced by subcutaneous administration of Metrazol for Phase-I screening; Active at 300 mg/kg; format: functional, organism-based; set-up: dose 300 mg/kg; method in brief: as §2
# Mus musculus [15] = assay: Anticonvulsant activity in mice(induced by maximal electroshock) after 0.25 hr of administration, for Phase-II screening; format: functional; method in brief: as §1
# Mus musculus [16] = assay: Anticonvulsant activity in mice, (induced by subcutaneous administration of Metrazol) after 0.25 hr of administration, for Phase-II screening; format: functional; settings: sc; method in brief: as §1
# Mus musculus [17] = assay: Rotarod toxicity test in Phase-I screening was determined; active at 100 mg/kg; format: organism-based; set-up: dose 100 mg/kg; settings: in vivo; method in brief: as §2
# Mus musculus [18] = assay: Anticonvulsant activity in mice, induced by subcutaneous administration of Metrazol for Phase-I screening; active at 100 mg/kg; format: functional, organism-based; set-up: dose 100 mg/kg; method in brief: as §2
# Mus musculus [19] = assay: Anticonvulsant activity in mice, induced by maximal electroshock for Phase-I screening; active at 100 mg/kg; format: functional, organism-based; set-up: dose 100 mg/kg; method in brief: as §2
# Mus musculus [20] = assay: Anticonvulsant activity in mice, induced by maximal electroshock for Phase-I screening; Active at 100 mg/kg; format: functional, organism-based; set-up: dose 100 mg/kg; method in brief: as §2
# Mus musculus [21] = assay: Rotarod toxicity test in Phase-I screening was determined; Active at 300 mg/kg; format: organism-based; set-up: dose 300 mg/kg; settings: in vivo; method in brief: as §2
# Mus musculus [22] = assay: Anticonvulsant activity in mice(induced by maximal electroshock )after 0.25 hr of administration, for Phase-II screening; format: functional; method in brief: as §1
# Mus musculus [23] = assay: Anticonvulsant activity in mice, (induced by subcutaneous administration of Metrazol.) after 0.25 hr of administration, for Phase-II screening; format: functional; settings: sc; method in brief: as §1
# Mus musculus [24] = assay: Anticonvulsant activity in mice, induced by subcutaneous administration of Metrazol for Phase-I screening; Active at 100 mg/kg; format: functional, organism-based; set-up: dose 100 mg/kg; method in brief: as §2
# Mus musculus [25] = assay: Anticonvulsant activity in mice, (induced by subcutaneous administration of Metrazol.) after 2 hr of administration, for Phase-II screening; Inactive; format: functional, organism-based; method in brief: as §1
# Mus musculus [26] = assay: Anticonvulsant activity in mice(induced by maximal electroshock )after 2 hr of administration, for Phase-II screening; format: functional; method in brief: as §1
# Mus musculus [27] = assay: Anticonvulsant activity in mice, (induced by subcutaneous administration of Metrazol.) after 0.25 hr of administration, for Phase-II screening; Inactive; format: functional, organism-based; method in brief: as §1
Structure (SMILES),ED50 (Mus musculus [1]) [mg/kg],IC50 [3] [µM],TD50 [5] [mg/kg],scMet (Mus musculus [14]),MES (Mus musculus [20]),other results
CCC1(c2ccccc2)OC(=O)NC1=O (stereo not given),39,> 800,164,–,–,scMet (Mus musculus [2]): Active; ED50 (Mus musculus [4]): 86 mg/kg; MES (Mus musculus [6]): Active; Rotorod (Mus musculus [7]): Active
CN1C(=O)OC(C)(C)C1=O [TRIMETHADIONE],–,> 1000,819,–,–,ED50 (Mus musculus [8]): 300 mg/kg; ED50 (Mus musculus [9]): 627 mg/kg
O=C1NCCCC1(O)c1ccccc1 (stereo not given),–,> 800,–,–,–,MES (Mus musculus [10]): inactive; scMet (Mus musculus [11]): inactive; Rotorod (Mus musculus [12]): Not Active
CCOC(=O)N1CCCC(OC)(c2ccccc2)C1=O (stereo not given),124,590,> 300,Active,–,ED50 (Mus musculus [13]): 225 mg/kg; Rotorod (Mus musculus [12]): Not Active; MES (Mus musculus [6]): Active
O=C1O[C@]2(c3ccccc3)CCCCCN1C2=O,–,160,147,–,–,ED50 (Mus musculus [15]): 66 mg/kg; ED50 (Mus musculus [16]): 45 mg/kg; Rotorod (Mus musculus [17]): Active; scMet (Mus musculus [18]): Active; MES (Mus musculus [19]): Active
CN1CCCC(O)(c2ccccc2)C1=O (stereo not given),128,> 800,~350,Active,Active,ED50 (Mus musculus [13]): 84 mg/kg; Rotorod (Mus musculus [12]): Not Active
O=C1NCCCCCC1(O)c1ccccc1 (stereo not given),–,> 800,199,Active,Active,Rotorod (Mus musculus [21]): Active; ED50 (Mus musculus [22]): 80 mg/kg; ED50 (Mus musculus [23]): 108 mg/kg
O=C1NCCCCC1(O)c1ccccc1 (stereo not given),–,> 800,210,Active,Active,Rotorod (Mus musculus [21]): Active; ED50 (Mus musculus [22]): 63 mg/kg; ED50 (Mus musculus [23]): 74 mg/kg
COC1(c2ccccc2)CCCNC1=O (stereo not given),50,> 800,239,Active,Active,ED50 (Mus musculus [13]): 120 mg/kg; Rotorod (Mus musculus [21]): Active
CCOC(=O)N1CCCCC(O)(c2ccccc2)C1=O (stereo not given),–,640,216,–,Active,Rotorod (Mus musculus [21]): Active; ED50 (Mus musculus [22]): 84 mg/kg; scMet (Mus musculus [24]): Active
CCC1(c2ccccc2)OC(=O)N(C)C1=O (stereo not given),45,500,504,–,–,ED50 (Mus musculus [13]): 124 mg/kg; scMet (Mus musculus [2]): Active; MES (Mus musculus [6]): Active; Rotorod (Mus musculus [7]): Active
O=C1NC(=O)C(c2ccccc2)(c2ccccc2)N1 [PHENYTOIN],–,40,–,–,–,ED50 (Mus musculus [25]): inactive; ED50 (Mus musculus [26]): 10 mg/kg
NC(=O)N1c2ccccc2C=Cc2ccccc21 [CARBAMAZEPINE],–,131,–,–,–,ED50 (Mus musculus [22]): 9 mg/kg; ED50 (Mus musculus [27]): inactive
O=C1O[C@@]2(c3ccccc3)CCCCN1C2=O,–,380,–,Active,–,MES (Mus musculus [10]): inactive; Rotorod (Mus musculus [12]): Not Active

# Source: ChEMBL document CHEMBL1124013, “Anticonvulsant activities of phenyl-substituted bicyclic 2,4-oxazolidinediones and monocyclic models. Comparison with binding to the neuronal voltage-dependent sodium channel” (J Med Chem, 1988)
